Results as given in ChEMBL document CHEMBL1795297, “Design, synthesis and molecular docking studies of novel triazole as antifungal agent” (2011).
In brackets after ≈: the same amount, converted by molar mass.

What was measured:
Type in all cases: functional
Nannizzia gypsea = experiment: Antifungal activity against Microsporum gypseum clinical isolate by micro-broth dilution method
Outline: (§1)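 Clinical isolate. MIC by broth microdilution following the NCCLS M27-A2 reference method for yeasts. Compounds were dissolved in DMSO, serially diluted in growth medium, inoculated and incubated at 35 °C. MIC80 is the first well with about 80% less growth than the drug-free well. Each test was run three times and the mean of replicates reported.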

[1] = Antifungal activity against Fonsecaea compacta clinical isolate by micro-broth dilution method; outline: as §1
Cryptococcus neoformans = experiment: Antifungal activity against Cryptococcus neoformans ATCC BLS108 after 72 hrs by micro-broth dilution method; details: ATCC BLS108, 72 h
Outline: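 Quality-control ATCC strain included in each assay. Microbroth dilution per NCCLS M27-A2. DMSO-dissolved compounds were serially diluted in growth medium, inoculated and held at 35 °C, with MIC read at 72 h. MIC80 is the first well showing about 80% growth reduction versus the drug-free well. Tests were done in triplicate and the mean reported.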

Candida tropicalis = experiment: Antifungal activity against Candida tropicalis clinical isolate by micro-broth dilution method; outline: as §1
Aspergillus fumigatus = experiment: Antifungal activity against Aspergillus fumigatus clinical isolate by micro-broth dilution method; outline: as §1
Candida albicans = experiment: Antifungal activity against Candida albicans ATCC Y0109 after 24 hrs by micro-broth dilution method; details: ATCC Y0109, 24 h
Outline: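 ATCC quality-control strain, tested in every assay. NCCLS M27-A2 broth microdilution. Compounds were dissolved in DMSO, serially diluted in growth medium, inoculated and incubated at 35 °C, with growth read at 24 h. MIC80 is the first well with about 80% growth reduction relative to the drug-free control. Each test was run three times and the mean of replicates taken.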

Trichophyton rubrum = experiment: Antifungal activity against Trichophyton rubrum clinical isolate by micro-broth dilution method; outline: as §1
Candida parapsilosis = experiment: Antifungal activity against Candida parapsilosis clinical isolate by micro-broth dilution method; details: Lodderomyces parapsilosis; outline: as §1

Compound `CCCC(=O)Nc1ccc(N2CCN(CC(O)(Cn3cncn3)c3ccc(F)cc3F)CC2)c(C(F)(F)F)c1` (configuration not stated) has an MIC80 (Nannizzia gypsea) of 1 µg/mL (≈ 1.81 µM), an MIC80 [1] of 4 µg/mL (≈ 7.24 µM) and an MIC80 (Cryptococcus neoformans) of 1 µg/mL (≈ 1.81 µM). For the same compound, the MIC80 (Candida tropicalis) was 1 µg/mL (≈ 1.81 µM), the MIC80 (Aspergillus fumigatus) was greater than 64 µg/mL and the MIC80 (Candida albicans) was 1 µg/mL (≈ 1.81 µM). It also gave an MIC80 (Trichophyton rubrum) of 4 µg/mL (≈ 7.24 µM) and an MIC80 (Candida parapsilosis) of 0.25 µg/mL (≈ 0.452 µM).

Work on `CCCCC(=O)Nc1ccc(N2CCN(CC(O)(Cn3cncn3)c3ccc(F)cc3F)CC2)c(C(F)(F)F)c1` (configuration not stated) yielded an MIC80 (Nannizzia gypsea) of 4 µg/mL (≈ 7.06 µM), an MIC80 [1] of 4 µg/mL (≈ 7.06 µM) and an MIC80 (Cryptococcus neoformans) of 4 µg/mL (≈ 7.06 µM). For the same compound, the MIC80 (Candida tropicalis) was 1 µg/mL (≈ 1.76 µM), the MIC80 (Aspergillus fumigatus) was greater than 64 µg/mL and the MIC80 (Candida albicans) was 1 µg/mL (≈ 1.76 µM). It also gave an MIC80 (Trichophyton rubrum) of 4 µg/mL (≈ 7.06 µM) and an MIC80 (Candida parapsilosis) of 0.25 µg/mL (≈ 0.441 µM).

`C[C@@H](c1ncncc1F)[C@](O)(Cn1cncn1)c1ccc(F)cc1F` [VORICONAZOLE] gave an MIC80 (Nannizzia gypsea) of 0.0039 µg/mL (≈ 0.0112 µM), an MIC80 [1] of 0.0156 µg/mL (≈ 0.0447 µM) and an MIC80 (Cryptococcus neoformans) of 0.0156 µg/mL (≈ 0.0447 µM). The MIC80 (Candida tropicalis) was 0.25 µg/mL (≈ 0.716 µM), the MIC80 (Aspergillus fumigatus) was 1 µg/mL (≈ 2.86 µM) and the MIC80 (Candida albicans) was 0.0156 µg/mL (≈ 0.0447 µM). For the same compound, the MIC80 (Trichophyton rubrum) was 0.0039 µg/mL (≈ 0.0112 µM) and the MIC80 (Candida parapsilosis) was 1 µg/mL (≈ 2.86 µM).

Compound `O=C(/C=C/c1cccc(F)c1)Nc1ccc(N2CCN(CC(O)(Cn3cncn3)c3ccc(F)cc3F)CC2)c(C(F)(F)F)c1` (configuration not stated) has an MIC80 (Cryptococcus neoformans) of 0.25 µg/mL (≈ 0.396 µM), an MIC80 (Aspergillus fumigatus) of 16 µg/mL (≈ 25.4 µM) and an MIC80 (Candida albicans) of 0.25 µg/mL (≈ 0.396 µM).

In the case of `O=C(Nc1ccc(N2CCN(CC(O)(Cn3cncn3)c3ccc(F)cc3F)CC2)c(C(F)(F)F)c1)c1cccnc1` (configuration not stated), the MIC80 (Cryptococcus neoformans) is reported as 0.25 µg/mL (≈ 0.425 µM), the MIC80 (Aspergillus fumigatus) is reported as 4 µg/mL (≈ 6.81 µM) and the MIC80 (Candida albicans) is reported as 0.0625 µg/mL (≈ 0.106 µM).

`O=C(/C=C/c1cccc(Cl)c1)Nc1ccc(N2CCN(CC(O)(Cn3cncn3)c3ccc(F)cc3F)CC2)c(C(F)(F)F)c1` (configuration not stated) showed an MIC80 (Cryptococcus neoformans) of 0.25 µg/mL (≈ 0.386 µM), an MIC80 (Aspergillus fumigatus) of 4 µg/mL (≈ 6.18 µM) and an MIC80 (Candida albicans) of 0.25 µg/mL (≈ 0.386 µM).

In the case of `OC(Cn1cncn1)(Cn1cncn1)c1ccc(F)cc1F` [FLUCONAZOLE], the MIC80 (Nannizzia gypsea) is reported as 0.25 µg/mL (≈ 0.816 µM), the MIC80 [1] is reported as 16 µg/mL (≈ 52.2 µM) and the MIC80 (Cryptococcus neoformans) is reported as 1 µg/mL (≈ 3.27 µM). The MIC80 (Candida tropicalis) was 1 µg/mL (≈ 3.27 µM), the MIC80 (Aspergillus fumigatus) was 64 µg/mL (≈ 209 µM) and the MIC80 (Candida albicans) was 4 µg/mL (≈ 13.1 µM). The MIC80 (Trichophyton rubrum) was 0.25 µg/mL (≈ 0.816 µM) and the MIC80 (Candida parapsilosis) was 1 µg/mL (≈ 3.27 µM).

Work on `CCc1ccc(C(=O)Nc2ccc(N3CCN(CC(O)(Cn4cncn4)c4ccc(F)cc4F)CC3)c(C(F)(F)F)c2)cc1` (configuration not stated) yielded an MIC80 (Cryptococcus neoformans) of 0.0625 µg/mL (≈ 0.102 µM), an MIC80 (Aspergillus fumigatus) of 4 µg/mL (≈ 6.51 µM) and an MIC80 (Candida albicans) of 0.25 µg/mL (≈ 0.407 µM).

For `O=C(Nc1ccc(N2CCN(CC(O)(Cn3cncn3)c3ccc(F)cc3F)CC2)c(C(F)(F)F)c1)c1ccncc1` (configuration not stated), the MIC80 (Cryptococcus neoformans) was 0.25 µg/mL (≈ 0.425 µM), the MIC80 (Aspergillus fumigatus) was 1 µg/mL (≈ 1.7 µM) and the MIC80 (Candida albicans) was 0.0625 µg/mL (≈ 0.106 µM).

In the case of `CC(C)C(=O)Nc1ccc(N2CCN(CC(O)(Cn3cncn3)c3ccc(F)cc3F)CC2)c(C(F)(F)F)c1` (configuration not stated), the MIC80 (Nannizzia gypsea) is reported as 1 µg/mL (≈ 1.81 µM), the MIC80 [1] is reported as 4 µg/mL (≈ 7.24 µM) and the MIC80 (Cryptococcus neoformans) is reported as 1 µg/mL (≈ 1.81 µM). For the same compound, the MIC80 (Candida tropicalis) was 1 µg/mL (≈ 1.81 µM), the MIC80 (Aspergillus fumigatus) was 64 µg/mL (≈ 116 µM) and the MIC80 (Candida albicans) was 0.25 µg/mL (≈ 0.452 µM). For the same compound, the MIC80 (Trichophyton rubrum) was 1 µg/mL (≈ 1.81 µM) and the MIC80 (Candida parapsilosis) was 0.25 µg/mL (≈ 0.452 µM).

Work on `O=C(/C=C/c1ccc(Cl)c(Cl)c1)Nc1ccc(N2CCN(CC(O)(Cn3cncn3)c3ccc(F)cc3F)CC2)c(C(F)(F)F)c1` (configuration not stated) yielded an MIC80 (Cryptococcus neoformans) of 0.25 µg/mL (≈ 0.367 µM), an MIC80 (Aspergillus fumigatus) of 4 µg/mL (≈ 5.87 µM) and an MIC80 (Candida albicans) of 0.25 µg/mL (≈ 0.367 µM).

`O=C(Nc1ccc(N2CCN(CC(O)(Cn3cncn3)c3ccc(F)cc3F)CC2)c(C(F)(F)F)c1)c1ccco1` (configuration not stated) showed an MIC80 (Cryptococcus neoformans) of 0.25 µg/mL (≈ 0.434 µM), an MIC80 (Aspergillus fumigatus) of 1 µg/mL (≈ 1.73 µM) and an MIC80 (Candida albicans) of 0.0625 µg/mL (≈ 0.108 µM).

In the case of `O=C(/C=C/c1ccccc1F)Nc1ccc(N2CCN(CC(O)(Cn3cncn3)c3ccc(F)cc3F)CC2)c(C(F)(F)F)c1` (configuration not stated), the MIC80 (Cryptococcus neoformans) is reported as 0.25 µg/mL (≈ 0.396 µM), the MIC80 (Aspergillus fumigatus) is reported as 4 µg/mL (≈ 6.34 µM) and the MIC80 (Candida albicans) is reported as 0.0625 µg/mL (≈ 0.0991 µM).

Compound `O=C(/C=C/c1ccccc1[N+](=O)[O-])Nc1ccc(N2CCN(CC(O)(Cn3cncn3)c3ccc(F)cc3F)CC2)c(C(F)(F)F)c1` (configuration not stated) has an MIC80 (Cryptococcus neoformans) of 0.25 µg/mL (≈ 0.38 µM), an MIC80 (Aspergillus fumigatus) greater than 64 µg/mL and an MIC80 (Candida albicans) of 0.25 µg/mL (≈ 0.38 µM).

In the case of `O=C(Nc1ccc(N2CCN(CC(O)(Cn3cncn3)c3ccc(F)cc3F)CC2)c(C(F)(F)F)c1)c1ccc(Cl)cc1` (configuration not stated), the MIC80 (Nannizzia gypsea) is reported as 0.25 µg/mL (≈ 0.403 µM), the MIC80 [1] is reported as 4 µg/mL (≈ 6.44 µM) and the MIC80 (Cryptococcus neoformans) is reported as greater than 64 µg/mL. The MIC80 (Candida tropicalis) was 1 µg/mL (≈ 1.61 µM), the MIC80 (Aspergillus fumigatus) was 4 µg/mL (≈ 6.44 µM) and the MIC80 (Candida albicans) was 4 µg/mL (≈ 6.44 µM). For the same compound, the MIC80 (Trichophyton rubrum) was 4 µg/mL (≈ 6.44 µM) and the MIC80 (Candida parapsilosis) was 0.25 µg/mL (≈ 0.403 µM).

`O=C(/C=C/c1ccc(Br)cc1)Nc1ccc(N2CCN(CC(O)(Cn3cncn3)c3ccc(F)cc3F)CC2)c(C(F)(F)F)c1` (configuration not stated) showed an MIC80 (Cryptococcus neoformans) of 0.25 µg/mL (≈ 0.362 µM), an MIC80 (Aspergillus fumigatus) of 1 µg/mL (≈ 1.45 µM) and an MIC80 (Candida albicans) of 1 µg/mL (≈ 1.45 µM).

`CCCCCC(=O)Nc1ccc(N2CCN(CC(O)(Cn3cncn3)c3ccc(F)cc3F)CC2)c(C(F)(F)F)c1` (configuration not stated) gave an MIC80 (Nannizzia gypsea) of 4 µg/mL (≈ 6.89 µM), an MIC80 [1] of 16 µg/mL (≈ 27.6 µM) and an MIC80 (Cryptococcus neoformans) of 1 µg/mL (≈ 1.72 µM). For the same compound, the MIC80 (Candida tropicalis) was 4 µg/mL (≈ 6.89 µM), the MIC80 (Aspergillus fumigatus) was 64 µg/mL (≈ 110 µM) and the MIC80 (Candida albicans) was 1 µg/mL (≈ 1.72 µM). It also gave an MIC80 (Trichophyton rubrum) of 4 µg/mL (≈ 6.89 µM) and an MIC80 (Candida parapsilosis) of 1 µg/mL (≈ 1.72 µM).

Work on `O=C(Nc1ccc(N2CCN(CC(O)(Cn3cncn3)c3ccc(F)cc3F)CC2)c(C(F)(F)F)c1)c1cccc(C(F)(F)F)c1` (configuration not stated) yielded an MIC80 (Cryptococcus neoformans) of 0.0625 µg/mL (≈ 0.0955 µM), an MIC80 (Aspergillus fumigatus) of 16 µg/mL (≈ 24.4 µM) and an MIC80 (Candida albicans) of 0.0625 µg/mL (≈ 0.0955 µM).

Compound `CCCCCCCC(=O)Nc1ccc(N2CCN(CC(O)(Cn3cncn3)c3ccc(F)cc3F)CC2)c(C(F)(F)F)c1` (configuration not stated) has an MIC80 (Nannizzia gypsea) of 0.25 µg/mL (≈ 0.411 µM), an MIC80 [1] of 4 µg/mL (≈ 6.57 µM) and an MIC80 (Cryptococcus neoformans) of 16 µg/mL (≈ 26.3 µM). The MIC80 (Candida tropicalis) was 16 µg/mL (≈ 26.3 µM), the MIC80 (Aspergillus fumigatus) was greater than 64 µg/mL and the MIC80 (Candida albicans) was 0.25 µg/mL (≈ 0.411 µM). It also gave an MIC80 (Trichophyton rubrum) of 4 µg/mL (≈ 6.57 µM) and an MIC80 (Candida parapsilosis) of 4 µg/mL (≈ 6.57 µM).
